This is an account of results in paper PMC5302092 (Cell, 2017).

Structures are written as SMILES. Residues, ends and D or L forms follow the SMILES beside them. *: point of attachment. Octanoyl = CCCCCCCC(=O)*

The target in test [1] is cathepsin L (CTSL1) catalytic cysteine Cys138 (Homo sapiens, UniProt P07711). Description: competitive isoTOP-ABPP, THP-1 membrane fraction, cathepsin L. In kind it is binding. Particulars: 250 nM, THP-1 membranes; R > 5 = targeted. The method, boiled down: (§1)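 THP-1 cells grown in RPMI with 10% FBS, penicillin, streptomycin, glutamine and 50 μM βME (37 °C, 5% CO2, <10 passages). Differentiated with 200 nM PMA for 18 h, then 3 more days. Sonicated lysate spun at 100,000 g for 45 min; membrane fraction set to 1.5 mg/mL. Test compound (final 25 μM, 2.5 μM or 250 nM) or 1% TFA water vehicle for 30 min, then 100 μM IA-alkyne for 30 min, ambient temperature.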

Test [2] concerns the target cathepsin C (CTSC) catalytic cysteine Cys258 (Homo sapiens, UniProt P53634). The experiment in a line: competitive isoTOP-ABPP, THP-1 membrane fraction, cathepsin C. In kind it is binding. The method, boiled down:
as §1

Another test concerns the target cathepsin B (CTSB) (Homo sapiens, UniProt P07858). The experiment in a line: competitive isoTOP-ABPP, THP-1 membrane fraction, cathepsin B. It is filed as binding. The settings on record: 250 nM, THP-1 membranes. In short, it runs like this:
as §1

A further test deals with T1, cathepsin H (CTSH) (Homo sapiens, UniProt P09668).
T1 sequence (P09668 98-335): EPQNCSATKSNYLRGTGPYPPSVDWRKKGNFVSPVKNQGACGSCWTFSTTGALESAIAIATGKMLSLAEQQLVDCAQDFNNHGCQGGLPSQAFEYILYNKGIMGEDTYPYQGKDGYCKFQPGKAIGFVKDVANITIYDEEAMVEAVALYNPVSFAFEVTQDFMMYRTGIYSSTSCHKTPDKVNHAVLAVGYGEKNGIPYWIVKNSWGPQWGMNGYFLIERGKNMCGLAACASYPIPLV
Description: competitive isoTOP-ABPP, THP-1 membrane fraction, cathepsin H. In kind it is binding. Particulars: 250 nM, THP-1 membranes. In short, it runs like this: as §1

The next test concerns the target cathepsin S (CTSS) (Homo sapiens, UniProt P25774). The experiment in a line: competitive isoTOP-ABPP, THP-1 membrane fraction, cathepsin S. In kind it is binding. In short, it runs like this:
as §1

The target in a further test is cathepsin Z (CTSZ) (Homo sapiens, UniProt Q9UBR2). Description: competitive isoTOP-ABPP, THP-1 membrane fraction, cathepsin Z. In kind it is binding. The method, boiled down: as §1
Test [3] can be described thus: competitive isoTOP-ABPP, proteome-wide cysteine selectivity. It is filed as binding, human. The settings on record: THP-1, Ramos, H1975 proteomes. In short, it runs like this: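 Proteomes came from THP-1 (RPMI, 10% FBS, βME, PMA-differentiated), Ramos (RPMI, 10% FBS) and H1975 (DMEM, 20% FBS) cells. Sonicated and split at 100,000 g into soluble and membrane fractions (1.5 mg/mL); some lysed into sodium acetate at pH 5 or 5.5. Test compound or vehicle for 30 min, then 100 μM IA-alkyne for 30 min, then isotopic biotin-tag click, enrichment, trypsin/TEV digests and LC-MS/MS. Cysteines with heavy/light MS1 ratio R > 5 called targeted.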

The target in a further test is cathepsin L (Homo sapiens, UniProt P07711). The experiment in a line: in vitro protease inhibition assay, cathepsin L. It is filed as biochemical. Particulars: result in words. The method, boiled down: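 Commercial cathepsin L (0.02 μg/ml) in 50 mM MES pH 5.5 with 5 mM DTT. Substrate z-FR-AMC at 20 μM added last to the enzyme/test compound mix; final DMSO below 5%. Fluorescence read-out; leupeptin as positive control. Normalized activity data were curve-fitted.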

The target in a further test is cathepsin S (Homo sapiens, UniProt P25774). Description: in vitro protease inhibition assay, cathepsin S. In kind it is biochemical. Particulars: read-out: activity against cathepsin S (IC50). The method, boiled down:
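Commercial cathepsin S pre-activated for 2 h at 10 μg/ml in 50 mM MES pH 5.5 with 5 mM DTT, then diluted to 100 ng/ml. Assayed with 10 μM z-FR-AMC, which was added last to the enzyme/test compound mix; final DMSO below 5%. Fluorogenic read-out; leupeptin as positive control. Normalized activity data fitted to give IC50.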

cathepsin Z (CTSZ), sequence (Q9UBR2 62-303): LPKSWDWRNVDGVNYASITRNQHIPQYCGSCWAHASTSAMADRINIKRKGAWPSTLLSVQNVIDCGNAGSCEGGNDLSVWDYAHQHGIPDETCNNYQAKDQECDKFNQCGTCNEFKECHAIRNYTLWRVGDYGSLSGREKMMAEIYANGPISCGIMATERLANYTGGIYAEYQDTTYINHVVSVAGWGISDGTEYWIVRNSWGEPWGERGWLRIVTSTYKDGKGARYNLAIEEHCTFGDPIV
cathepsin S (CTSS), sequence (P25774 115-331): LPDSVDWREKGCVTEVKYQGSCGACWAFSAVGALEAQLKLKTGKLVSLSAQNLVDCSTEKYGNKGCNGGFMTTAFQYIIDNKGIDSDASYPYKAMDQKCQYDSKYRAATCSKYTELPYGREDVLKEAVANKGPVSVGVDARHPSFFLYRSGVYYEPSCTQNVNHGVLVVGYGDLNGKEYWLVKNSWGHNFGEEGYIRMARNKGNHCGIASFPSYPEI
cathepsin C (CTSC) catalytic cysteine Cys258, sequence (P53634 25-463): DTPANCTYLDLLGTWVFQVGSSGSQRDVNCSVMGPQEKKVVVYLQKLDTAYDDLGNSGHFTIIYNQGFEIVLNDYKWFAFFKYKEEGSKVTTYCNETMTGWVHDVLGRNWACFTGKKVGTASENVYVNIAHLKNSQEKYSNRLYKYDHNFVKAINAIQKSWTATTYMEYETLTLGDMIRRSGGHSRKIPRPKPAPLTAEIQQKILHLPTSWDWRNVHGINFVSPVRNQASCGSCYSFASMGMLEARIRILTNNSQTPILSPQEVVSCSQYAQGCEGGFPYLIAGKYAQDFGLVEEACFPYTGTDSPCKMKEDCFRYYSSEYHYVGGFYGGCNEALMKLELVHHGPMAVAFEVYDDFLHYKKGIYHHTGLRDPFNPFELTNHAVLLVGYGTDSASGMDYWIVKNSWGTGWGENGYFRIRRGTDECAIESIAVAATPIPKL
cathepsin L (CTSL1) catalytic cysteine Cys138, sequence (P07711 114-333): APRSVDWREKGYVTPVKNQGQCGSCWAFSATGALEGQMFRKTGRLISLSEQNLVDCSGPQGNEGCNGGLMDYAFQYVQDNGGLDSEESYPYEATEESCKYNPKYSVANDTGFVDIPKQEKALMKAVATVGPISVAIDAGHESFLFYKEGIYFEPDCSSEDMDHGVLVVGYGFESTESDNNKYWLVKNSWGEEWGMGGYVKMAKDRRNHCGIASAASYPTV
cathepsin L, sequence (P07711 114-333, species assumed): as the sequence (P07711 114-333) above
cathepsin S, sequence (P25774 115-331, species assumed): as the sequence (P25774 115-331) above

Consider `N[C@@H](Cc1ccccc1)C(=O)N[C@H](C=O)Cc1ccccc1` [Phe-Phe-H] (H-Phe-Phe-aldehyde), for which the “R value (heavy/light MS1 ratio), blockade of IA-alkyne labeling of CTSL1 Cys138” value in [1] is on record as greater than 20. Further, the “R value (heavy/light MS1 ratio), CTSC catalytic cysteine Cys258” value in test [2] (250 nM, THP-1 membranes) is reported as greater than 2.78. For the same molecule, the “R value (heavy/light MS1 ratio), CTSC” value in [2] (25 μM, THP-1) was greater than 5. In addition, the “R value (heavy/light MS1 ratio), CTSB” value at cathepsin B (CTSB) is listed as less than 2.0. Also, on cathepsin H (CTSH), the “R value (heavy/light MS1 ratio), CTSH” value is on record as less than 2.0. Besides, the “R value (heavy/light MS1 ratio), CTSS” value at cathepsin S (CTSS) (250 nM, THP-1 membranes) is listed as less than 2.0; at cathepsin S (CTSS) (25 μM, THP-1), greater than 5. The “R value (heavy/light MS1 ratio), CTSZ” value at cathepsin Z (CTSZ) (250 nM, THP-1 membranes) is less than 2.0; on cathepsin Z (CTSZ) (25 μM, THP-1) it was greater than 5. Besides, the “R value (heavy/light MS1 ratio), non-cathepsin cysteines (no additional targets)” value in [3] is less than 2.0.

Consider `CCCCCCCC(=O)N[C@@H](CCSC)C(=O)N[C@H](C=O)Cc1ccccc1` [Compound 16, N-octanoyl-Met-Phe-H] (Octanoyl-Met-Phe-aldehyde), for which the “inhibitory activity against cathepsin L (IC50)” value against cathepsin L is on record as “undetectable activity”. Besides, the IC50 (in general, the point on the concentration scale where inhibition reaches its midpoint) on cathepsin S was determined as 0.013 µM.
